Experimental data reported in ChEMBL document CHEMBL4622886, “Leucinostatins from Ophiocordyceps spp. and Purpureocillium spp. Demonstrate Selective Antiproliferative Effects in Cells Representing the Luminal Androgen Receptor Subtype of Triple Negative Breast Cancer” (2020).
Activity calls are given as the source filed them. No cut-off for these calls is given here. Numbered stars: 1 amine (or outer) side, 2 acyl side, 3 side chain; on linkers, the order of the positions; unused ones are H or OH. Square brackets hold non-standard residues; d marks the D form. Peptide text beside a SMILES is read from it. * marks the point of attachment. X1 = CCC(=O)C[C@@H](O)C[C@@H](C)C[C@H](N[*:1])C(=O)[*:2]; X2 = CCC(=O)/C=C/C[C@@H](C)C[C@H](N[*:1])C(=O)[*:2]; Hexenoyl(2E,4S-Me) = CC[C@H](C)/C=C/C(=O)*; Leu(3R-OH) = CC(C)[C@@H](O)[C@H](N)C(=O)O; Pro(4S-Me) = C[C@@H]1CN[C@H](C(=O)O)C1; NH((S)CH(CH3)CH2NHMe) = CNC[C@H](C)N*; Aib = CC(C)(N)C(=O)O; βAla = NCCC(=O)O

Tests used:
MDA-MB-453 [1] = experiment: Antiproliferative activity against human MDA-MB-453 cells incubated for 48 hrs by sulforhodamine B assay; format: functional; settings: MDA-MB-453, 48 h
In short: (§1)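 IMEM with 5% FBS and 0.3% gentamicin; cells used within 4 months of thaw. After seeding at set densities and adhering, cells got compound or DMSO vehicle for 48 h, then were fixed and SRB-stained, with A560 read. GI50 (50% proliferation inhibition vs vehicle) came from non-linear regression of concentration-response curves; three independent experiments, each in triplicate.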

SUM185PE [2] = experiment: Antiproliferative activity against human SUM185PE cells incubated for 48 hrs by sulforhodamine B assay; format: functional; in short: as §1
MDA-MB-231 [3] = experiment: Antiproliferative activity against human MDA-MB-231 cells incubated for 48 hrs by sulforhodamine B assay; format: functional; settings: MDA-MB-231, 48 h; in short: as §1
mTORC1 (Homo sapiens) [4] = molecular target: T1, mTORC1 (Homo sapiens) (UniProt P42345+Q8N122+Q9BVC4); settings: MDA-MB-231, 10 nM
T1 sequence (Q8N122 whole entry, looked up, other chains not shown): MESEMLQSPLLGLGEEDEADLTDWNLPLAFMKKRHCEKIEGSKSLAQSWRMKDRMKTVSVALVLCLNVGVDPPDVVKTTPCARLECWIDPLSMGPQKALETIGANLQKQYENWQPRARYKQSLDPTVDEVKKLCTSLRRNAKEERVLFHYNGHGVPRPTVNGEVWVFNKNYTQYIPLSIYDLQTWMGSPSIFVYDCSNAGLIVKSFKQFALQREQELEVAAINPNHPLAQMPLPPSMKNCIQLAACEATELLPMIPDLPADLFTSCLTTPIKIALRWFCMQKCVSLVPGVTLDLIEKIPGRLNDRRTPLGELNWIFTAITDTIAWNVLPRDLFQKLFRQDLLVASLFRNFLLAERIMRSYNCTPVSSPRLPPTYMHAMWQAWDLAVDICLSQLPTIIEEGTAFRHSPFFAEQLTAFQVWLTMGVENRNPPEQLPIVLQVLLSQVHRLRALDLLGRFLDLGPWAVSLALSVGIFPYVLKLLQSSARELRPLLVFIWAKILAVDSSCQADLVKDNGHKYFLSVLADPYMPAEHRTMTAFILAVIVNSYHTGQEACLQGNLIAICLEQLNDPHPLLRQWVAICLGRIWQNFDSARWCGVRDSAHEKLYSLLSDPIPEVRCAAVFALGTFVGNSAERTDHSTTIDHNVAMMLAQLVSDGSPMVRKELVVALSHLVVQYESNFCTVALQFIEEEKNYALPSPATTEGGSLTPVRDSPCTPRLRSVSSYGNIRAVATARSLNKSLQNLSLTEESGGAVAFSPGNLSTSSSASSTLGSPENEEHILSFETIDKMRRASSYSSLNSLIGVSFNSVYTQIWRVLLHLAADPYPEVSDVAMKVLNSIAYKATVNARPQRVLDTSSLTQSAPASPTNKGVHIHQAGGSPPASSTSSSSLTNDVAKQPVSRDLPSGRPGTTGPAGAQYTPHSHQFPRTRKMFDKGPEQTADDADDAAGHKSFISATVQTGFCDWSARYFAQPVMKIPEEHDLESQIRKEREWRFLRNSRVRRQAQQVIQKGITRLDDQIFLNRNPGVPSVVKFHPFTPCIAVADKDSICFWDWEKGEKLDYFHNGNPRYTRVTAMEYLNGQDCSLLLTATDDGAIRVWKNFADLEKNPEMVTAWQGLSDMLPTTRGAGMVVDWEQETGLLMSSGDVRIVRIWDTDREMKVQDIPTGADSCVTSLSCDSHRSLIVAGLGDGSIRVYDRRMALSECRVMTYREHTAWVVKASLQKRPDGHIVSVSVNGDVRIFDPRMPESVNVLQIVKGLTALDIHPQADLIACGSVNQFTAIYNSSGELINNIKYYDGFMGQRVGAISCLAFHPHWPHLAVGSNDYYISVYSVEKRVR
T1 sequence (Q9BVC4 whole entry, looked up, other chains not shown): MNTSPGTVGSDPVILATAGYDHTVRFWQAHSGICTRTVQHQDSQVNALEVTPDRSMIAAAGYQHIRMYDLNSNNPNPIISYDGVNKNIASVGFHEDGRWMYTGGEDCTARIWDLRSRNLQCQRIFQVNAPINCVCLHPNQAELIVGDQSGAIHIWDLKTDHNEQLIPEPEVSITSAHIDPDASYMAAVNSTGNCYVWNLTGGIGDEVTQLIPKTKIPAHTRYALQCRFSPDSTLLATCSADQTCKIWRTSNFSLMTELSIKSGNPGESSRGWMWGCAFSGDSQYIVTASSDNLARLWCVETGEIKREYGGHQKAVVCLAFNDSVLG

mTORC1 (Homo sapiens) [5] = molecular target: T1, mTORC1 (Homo sapiens); settings: MDA-MB-453, 10 nM
mTORC1 (Homo sapiens) [6] = molecular target: T1, mTORC1 (Homo sapiens); experiment: Inhibition of mTORC1 signalling in human MDA-MB-231 cells assessed as induction of AKT phosphorylation at S473 residue at 100 nM measured within 18 hrs by immunoblot analysis relative to control; format: cell-based
In short: (§2)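 Cells were exposed to 100 nM compound or DMSO for 2, 6 or 18 h, then scraped and lysed with PMSF, Na3VO4 and protease inhibitors. Lysate (10 μg protein) ran on 10% Bis-Tris SDS-PAGE and went to PVDF. Blots were probed 1:1000 for phospho and total AKT (S473), S6K (T389), RPS6 (S235/236) and 4E-BP1 (T37/46), plus GAPDH. IRDye secondaries; infrared imaging; two independent experiments.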

mTORC1 (Homo sapiens) [7] = molecular target: T1, mTORC1 (Homo sapiens); experiment: Inhibition of mTORC1 signalling in human MDA-MB-231 cells assessed as reduction in ribosomal protein S6 kinase phosphorylation at T389 residue at 100 nM measured after 2 to 18 hrs by immunoblot analysis relative to control; format: cell-based; in short: as §2
MDA-MB-453 [8] = experiment: Antiproliferative activity against human MDA-MB-453 cells at 1 to 100 nM incubated for 48 hrs by sulforhodamine B assay; format: functional, cell-based; in short: as §1
SUM185PE [9] = experiment: Antiproliferative activity against human SUM185PE cells at 1 to 100 nM incubated for 48 hrs by sulforhodamine B assay; format: functional, cell-based; in short: as §1
HCC1937 [10] = experiment: Antiproliferative activity against human HCC1937 cells up to 100 nM incubated for 48 hrs by sulforhodamine B assay; format: functional, cell-based
In short: (§3)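 Cells (RPMI-1640 with 5% FBS, 0.5% gentamicin; used within 4 months of thaw) were seeded at set densities, allowed to adhere, then treated 48 h with compound or DMSO vehicle. Cells were fixed and SRB-stained, with absorbance read at 560 nm. GI50 vs vehicle was taken by non-linear regression; three independent experiments, each in triplicate.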

HCC1806 [11] = experiment: Antiproliferative activity against human HCC1806 cells up to 100 nM incubated for 48 hrs by sulforhodamine B assay; format: functional, cell-based; in short: as §3
BT-549 [12] = experiment: Antiproliferative activity against human BT549 cells up to 100 nM incubated for 48 hrs by sulforhodamine B assay; format: functional, cell-based; in short: as §3
MDA-MB-231 [13] = experiment: Antiproliferative activity against human MDA-MB-231 cells up to 100 nM incubated for 48 hrs by sulforhodamine B assay; format: functional, cell-based; in short: as §1
HCC1937 [14] = experiment: Antiproliferative activity against human HCC1937 cells at >1 uM incubated for 48 hrs by sulforhodamine B assay; format: functional, cell-based; in short: as §3
MDA-MB-453 [15] = experiment: Antiproliferative activity against human MDA-MB-453 cells at > 1 uM incubated for 48 hrs by sulforhodamine B assay; format: functional, cell-based; in short: as §1
HCC1806 [16] = experiment: Antiproliferative activity against human HCC1806 cells at >1 uM incubated for 48 hrs by sulforhodamine B assay; format: functional, cell-based; in short: as §3
MDA-MB-231 [17] = experiment: Antiproliferative activity against human MDA-MB-231 cells at > 1 uM incubated for 48 hrs by sulforhodamine B assay; format: functional, cell-based; in short: as §1
BT-549 [18] = experiment: Antiproliferative activity against human BT549 cells at >1 uM incubated for 48 hrs by sulforhodamine B assay; format: functional, cell-based; in short: as §3
mTORC1 (Homo sapiens) [19] = molecular target: T1, mTORC1 (Homo sapiens); experiment: Inhibition of mTORC1 signalling in human MDA-MB-453 cells assessed as reduction in ribosomal protein S6 kinase phosphorylation at T389 residue at 100 nM measured within 2 hrs by immunoblot analysis relative to control; format: cell-based; in short: as §2
mTORC1 (Homo sapiens) [20] = molecular target: T1, mTORC1 (Homo sapiens); experiment: Inhibition of mTORC1 signalling in human MDA-MB-453 cells assessed as reduction in RPS6 phosphorylation at S235/236 residue at 100 nM measured at 2 hrs by immunoblot analysis; format: cell-based; in short: as §2
mTORC1 (Homo sapiens) [21] = molecular target: T1, mTORC1 (Homo sapiens); experiment: Inhibition of mTORC1 signalling in human MDA-MB-453 cells assessed as reduction in RPS6 phosphorylation at S235/236 residue at 100 nM measured at 6 hrs by immunoblot analysis relative to control; format: cell-based; in short: as §2
mTORC1 (Homo sapiens) [22] = molecular target: T1, mTORC1 (Homo sapiens); experiment: Inhibition of mTORC1 signalling in human MDA-MB-453 cells assessed as induction of AKT phosphorylation at S473 residue at 100 nM measured within 18 hrs by immunoblot analysis relative to control; format: cell-based; in short: as §2
mTORC1 (Homo sapiens) [23] = molecular target: T1, mTORC1 (Homo sapiens); experiment: Inhibition of mTORC1 signalling in human MDA-MB-231 cells assessed as reduction in RPS6 phosphorylation at S235/236 residue at 100 nM measured after 2 to 18 hrs by immunoblot analysis relative to control; format: cell-based; in short: as §2
mTORC1 (Homo sapiens) [24] = molecular target: T1, mTORC1 (Homo sapiens); experiment: Inhibition of mTORC1 signalling in human MDA-MB-453 cells assessed as reduction in 4E-BP1 phosphorylation at T37/46 residue at 100 nM measured after 2 hrs by immunoblot analysis; format: cell-based; in short: as §2
mTORC1 (Homo sapiens) [25] = molecular target: T1, mTORC1 (Homo sapiens); experiment: Inhibition of mTORC1 signalling in human MDA-MB-231 cells assessed as reduction in 4E-BP1 phosphorylation at T37/46 residue at 100 nM measured after 2 hrs by immunoblot analysis; format: cell-based; in short: as §2
MDA-MB-453 [26] = experiment: Antiproliferative activity against human MDA-MB-453 cells at 0.01 to 100 nM incubated for 48 hrs by sulforhodamine B assay; format: functional, cell-based; in short: as §1
SUM185PE [27] = experiment: Antiproliferative activity against human SUM185PE cells at 0.01 to 100 nM incubated for 48 hrs by sulforhodamine B assay; format: functional, cell-based; in short: as §1

Compound	GI50 (MDA-MB-453 [1]) [nM]	GI50 (SUM185PE [2]) [nM]	GI50 (MDA-MB-231 [3]) [nM]	Activity (MDA-MB-453 [8])	Activity (SUM185PE [9])	Activity (HCC1937 [10])	Activity (HCC1806 [11])	Activity (BT-549 [12])	Activity (MDA-MB-231 [13])	Activity (HCC1937 [14])	Activity (MDA-MB-453 [15])	Activity (HCC1806 [16])	Activity (MDA-MB-231 [17])	Activity (BT-549 [18])	also measured
CO[C@H]1C[C@@H]2CC[C@@H](C)[C@@](O)(O2)C(=O)C(=O)N2CCCC[C@H]2C(=O)O[C@H]([C@H](C)C[C@@H]2CC[C@@H](O)[C@H](OC)C2)CC(=O)[C@H](C)/C=C(\C)[C@@H](O)[C@@H](OC)C(=O)[C@H](C)C[C@H](C)/C=C/C=C/C=C/1C [SIROLIMUS]	0.05	0.04	> 100	–	–	–	–	–	–	–	–	–	–	–	inhibition (mTORC1 (Homo sapiens) [4]): Active; inhibition (mTORC1 (Homo sapiens) [5]): Active
CCC(=O)C[C@@H](O)C[C@@H](C)C[C@H](NC(=O)[C@@H]1C[C@H](C)CN1C(=O)/C=C/[C@@H](C)CC)C(=O)N[C@H](C(=O)NC(C)(C)C(=O)N[C@@H](CC(C)C)C(=O)N[C@@H](CC(C)C)C(=O)NC(C)(C)C(=O)NC(C)(C)C(=O)NCCC(=O)N[C@@H](C)CNC)[C@H](O)C(C)C ({Hexenoyl(2E,4S-Me)}-[Pro(4S-Me)][X1][Leu(3R-OH)][Aib]LL[Aib][Aib][βAla]-{NH((S)CH(CH3)CH2NHMe)})	–	–	–	Active	Active	inactive	inactive	inactive	inactive	Active	Active	Active	Active	Active	inhibition (mTORC1 (Homo sapiens) [6]): inactive; inhibition (mTORC1 (Homo sapiens) [7]): inactive; inhibition (mTORC1 (Homo sapiens) [19]): 100%; inhibition (mTORC1 (Homo sapiens) [20]): Active; inhibition (mTORC1 (Homo sapiens) [21]): 100%; inhibition (mTORC1 (Homo sapiens) [22]): Active; inhibition (mTORC1 (Homo sapiens) [23]): inactive; inhibition (mTORC1 (Homo sapiens) [24]): Active; inhibition (mTORC1 (Homo sapiens) [25]): inactive; inhibition (MDA-MB-453 [26]): Active; inhibition (SUM185PE [27]): Active
CCC(=O)/C=C/C[C@@H](C)C[C@H](NC(=O)[C@@H]1C[C@H](C)CN1C(=O)/C=C/[C@@H](C)CC)C(=O)N[C@H](C(=O)NC(C)(C)C(=O)N[C@@H](CC(C)C)C(=O)N[C@@H](CC(C)C)C(=O)NC(C)(C)C(=O)NC(C)(C)C(=O)NCCC(=O)N[C@@H](C)CNC)[C@H](O)C(C)C ({Hexenoyl(2E,4S-Me)}-[Pro(4S-Me)][X2][Leu(3R-OH)][Aib]LL[Aib][Aib][βAla]-{NH((S)CH(CH3)CH2NHMe)})	4	2.2	> 100	Active	Active	inactive	inactive	inactive	inactive	Active	Active	Active	Active	Active	–
